ChEMBL document CHEMBL6120954, “Development of Fragment-Based Inhibitors of the Bacterial Deacetylase LpxC with Low Nanomolar Activity” (J Med Chem, 2024)
pIC50, pKi: −log10 of the molar value. Converted amounts (≈) assume the structure as drawn.

Assays:
Escherichia coli [1] = experiment: Antibacterial activity against Escherichia coli BL21(DE3) assessed as Diameter of inhibition zone incubated for 20 hrs by disc diffusion assay; assay type: functional
Method in brief: (§1)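 E. coli BL21(DE3) and the defective strain D22 were grown overnight in LB at 37 °C and 200 rpm, and 150 μL was spread on LB agar. Each compound (0.15 μmol in 10 or 15 μL DMSO) was spotted on 6 mm filter paper discs, with DMSO as negative and CHIR-090 as positive control. Plates were incubated overnight at 37 °C and the growth-inhibition zone diameter was measured.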

Escherichia coli [2] = experiment: Antibacterial activity against Escherichia coli D22 assessed as diameter of inhibition zone incubated for 20 hrs by disc diffusion assay; assay type: functional; method in brief: as §1
[3] = Inhibition of Escherichia coli LpxC C63A mutant assessed as inhibition constant incubated for 30 mins by microplate reader analysis
Method in brief: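 Purified E. coli LpxC C63A (15 nM final), expressed in E. coli BL21(DE3), with 25 μM UDP-3-O-[(R)-3-hydroxymyristoyl]-N-acetylglucosamine. Buffer was 40 mM MES pH 6.0, 80 μM DTT, 0.02% Brij 35 and 2% DMSO, with inhibitor at 20 nM–20 μM, for 30 min at 37 °C. The reaction was stopped with NaOH, neutralised with acetic acid, and product was derivatised with o-phthaldialdehyde/2-mercaptoethanol (ex 340, em 460 nm). Runs were done at least three times.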

Escherichia coli [4] = experiment: Antibacterial activity against Escherichia coli D22 assessed as inhibition of visible bacterial growth incubated for 20 hrs by microdilution method; assay type: functional
Method in brief: (§2)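 Broth microdilution in LB. Overnight cultures (37 °C, 200 rpm) were diluted 1:1000 and mixed with 2-fold compound dilutions in DMSO, giving 5 × 10⁵ cfu mL⁻¹, 5% DMSO and final compound concentrations of 64–0.016 μg mL⁻¹. Plates were incubated 20 h at 37 °C. MIC was the lowest concentration preventing visible growth, from at least three runs on separate days.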

Escherichia coli [5] = experiment: Antibacterial activity against Escherichia coli BL21(DE3) assessed as inhibition of visible bacterial growth incubated for 20 hrs by microdilution method; assay type: functional; method in brief: as §2
[6] = Metabolic stability in CD-1 mouse microsome; assay type: ADME; conditions: microsomes
[7] = Metabolic stability in CD-1 mouse liver S9 fraction assessed as half life in presence of NADPH by HPLC-MS/MS analysis; assay type: ADME, subcellular
Method in brief: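 Compound at 1 μM was incubated at 37 °C for 120 min with pooled mouse liver S9 (1 mg/mL), 2 mM NADPH, 1 mM UDPGA, 10 mM MgCl₂, 5 mM GSH and 0.1 mM PAPS. Aliquots taken at set times were quenched with 2 volumes of cold acetonitrile containing diphenhydramine internal standard and centrifuged. Remaining compound was quantified by HPLC–MS/MS to derive half-life, with testosterone, verapamil and ketoconazole as activity controls.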

[8] = molecular target: Elastase (Pseudomonas aeruginosa (strain ATCC 15692 / PAO1 / 1C / PRS 101 / LMG12228)) (UniProt P14756); experiment: Inhibition of Pseudomonas aeruginosa PA14 LasB at 20 uM by FRET assay relative to control
Elastase = Elastase (Pseudomonas aeruginosa (strain ATCC 15692 / PAO1 / 1C / PRS 101 / LMG12228), UniProt P14756); experiment: Inhibition of Pseudomonas aeruginosa PA14 LasB by FRET assay
[9] = molecular target: T1, UDP-3-O-acyl-N-acetylglucosamine deacetylase (Pseudomonas aeruginosa, UniProt B5ATN6); experiment: Inhibition of Pseudomonas aeruginosa LpxC
T1 sequence (B5ATN6 whole entry): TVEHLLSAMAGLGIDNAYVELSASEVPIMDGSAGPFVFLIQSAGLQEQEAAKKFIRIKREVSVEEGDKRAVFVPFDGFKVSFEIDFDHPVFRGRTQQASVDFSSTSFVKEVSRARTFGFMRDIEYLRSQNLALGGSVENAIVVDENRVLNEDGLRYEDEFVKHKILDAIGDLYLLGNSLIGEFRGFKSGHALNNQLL
Method in brief: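 Buffer was 50 mM potassium phosphate pH 7.5, 80 μM DTT, 0.02% Brij 35 and 2% DMSO, with inhibitor at 5 nM–5 μM, for 30 min at 37 °C. The reaction was stopped with HCl. Substrate and product were quantified by LC–MS/MS MRM peak areas relative to the uninhibited reaction, in at least two runs.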

[10] = Plasma protein binding in human; assay type: ADME, cell-free
Homo sapiens = species: Homo sapiens; experiment: Inhibition of TACE (unknown origin) at 100 uM relative to control

Chain of Elastase (Pseudomonas aeruginosa (strain ATCC 15692 / PAO1 / 1C / PRS 101 / LMG12228)) (P14756 198-498 limits assumed): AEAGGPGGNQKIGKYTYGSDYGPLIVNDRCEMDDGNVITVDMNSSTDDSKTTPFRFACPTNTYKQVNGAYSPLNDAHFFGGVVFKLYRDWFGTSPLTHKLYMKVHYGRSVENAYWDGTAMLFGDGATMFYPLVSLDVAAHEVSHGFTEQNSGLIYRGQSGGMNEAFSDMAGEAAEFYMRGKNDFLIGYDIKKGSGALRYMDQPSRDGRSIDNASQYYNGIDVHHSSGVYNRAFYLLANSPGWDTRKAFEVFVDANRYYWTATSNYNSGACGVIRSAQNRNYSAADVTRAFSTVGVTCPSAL
Chain of Elastase (P14756 whole entry): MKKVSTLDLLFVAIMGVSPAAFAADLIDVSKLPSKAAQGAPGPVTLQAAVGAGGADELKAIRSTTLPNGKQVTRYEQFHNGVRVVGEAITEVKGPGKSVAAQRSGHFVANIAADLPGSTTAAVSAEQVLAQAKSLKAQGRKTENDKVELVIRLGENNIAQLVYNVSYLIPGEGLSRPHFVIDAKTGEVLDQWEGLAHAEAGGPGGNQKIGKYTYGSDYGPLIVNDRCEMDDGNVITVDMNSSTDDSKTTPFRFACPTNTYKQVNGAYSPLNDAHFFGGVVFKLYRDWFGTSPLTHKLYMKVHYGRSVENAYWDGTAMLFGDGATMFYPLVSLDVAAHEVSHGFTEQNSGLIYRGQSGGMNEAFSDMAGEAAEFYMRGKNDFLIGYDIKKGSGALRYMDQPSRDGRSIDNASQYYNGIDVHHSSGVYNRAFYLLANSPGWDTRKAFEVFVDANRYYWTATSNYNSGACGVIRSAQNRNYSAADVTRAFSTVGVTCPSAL

With `O=C(NO)[C@@H](CO)OCc1ccc(C#Cc2ccc(CN3CCOCC3)cc2)cc1` the “diameter of the inhibition zone (DIZ)” value (Escherichia coli [1]) was 12.3 mm, the “diameter of the inhibition zone (DIZ)” value (Escherichia coli [2]) was 22 mm and the pKi [3] was 6.62. For the same compound, the MIC (Escherichia coli [4]) was 2 mg/L (≈ 4.87 µM) and the MIC (Escherichia coli [5]) was 64 mg/L (≈ 156 µM).
`O=C(NC[C@@H](OCc1ccc(C#Cc2ccc(CN3CCOCC3)cc2)cc1)C(=O)NO)c1ccc2[nH]ccc2c1` gave a pKi [3] of 5.94.
With `O=C(NC[C@@H](OCc1ccc(C#Cc2ccc(CN3CCOCC3)cc2)cc1)C(=O)NO)c1cc(-c2ccccc2)[nH]n1` the “diameter of the inhibition zone (DIZ)” value (Escherichia coli [1]) was “<=6 mm” and the pKi [3] was less than 5.60.
For `O=C(NC[C@@H](OCc1ccc(C#Cc2ccc(CN3CCOCC3)cc2)cc1)C(=O)NO)c1cc2ccccc2[nH]1`, the pKi [3] was less than 5.60.
With `O=C(NO)[C@H](COCc1ccccc1)OCc1ccc(C#Cc2ccc(CN3CCOCC3)cc2)cc1` the “diameter of the inhibition zone (DIZ)” value (Escherichia coli [1]) was “<=6 mm”.
For `O=C(NC[C@@H](OCc1ccc(C#Cc2ccc(CN3CCOCC3)cc2)cc1)C(=O)NO)c1cnc2ccccc2c1`, the pKi [3] was less than 5.60.
For `O=C(NC[C@@H](OCc1ccc(C#Cc2ccc(CN3CCOCC3)cc2)cc1)C(=O)NO)c1ccc2ccccc2n1`, the “diameter of the inhibition zone (DIZ)” value (Escherichia coli [1]) was “<=6 mm” and the pKi [3] was less than 5.60.
With `O=C(NC[C@H](OCc1ccc(C#Cc2ccc(CN3CCOCC3)cc2)cc1)C(=O)NO)c1cc[nH]n1` the Stability [6] was “Stable” and the t1/2 [7] was 1.07 h.
In the case of `O=C(NC[C@H](OCc1ccc(C#Cc2ccc(CN3CCOCC3)cc2)cc1)C(=O)NO)c1ccc2ccccc2n1`, the pKi [3] was 6.42.
With `O=C(COCc1ccc(C#Cc2ccc(CN3CCOCC3)cc2)cc1)NO` the “diameter of the inhibition zone (DIZ)” value (Escherichia coli [1]) was 16.5 mm, the “diameter of the inhibition zone (DIZ)” value (Escherichia coli [2]) was 20.3 mm and the pKi [3] was 5.82. It also gave an MIC (Escherichia coli [4]) of 1 mg/L (≈ 2.63 µM) and an MIC (Escherichia coli [5]) of 64 mg/L (≈ 168 µM).
In the case of `O=C(NC[C@H](OCc1ccc(C#Cc2ccc(CN3CCOCC3)cc2)cc1)C(=O)NO)c1ccc(Oc2ccccc2)cc1`, the pKi [3] was 6.49 and the inhibition [8] was less than 10%.
With `O=C(NC[C@H](OCc1ccc(C#Cc2ccc(CN3CCOCC3)cc2)cc1)C(=O)NO)c1cnc2ccccc2c1` the pKi [3] was 6.93 and the inhibition [8] was less than 10%.
For `O=C(NC[C@H](OCc1ccc(C#Cc2ccc(CN3CCOCC3)cc2)cc1)C(=O)NO)c1ccc2[nH]ccc2c1`, the Stability [6] was “Stable”, the pKi [3] was 8.02 and the inhibition [8] was less than 10%.
For `O=C(NO)[C@H](OCc1ccc(C#Cc2ccc(CN3CCOCC3)cc2)cc1)[C@@H](O)COCc1ccccc1`, the “diameter of the inhibition zone (DIZ)” value (Escherichia coli [1]) was 8.5 mm, the “diameter of the inhibition zone (DIZ)” value (Escherichia coli [2]) was 13.3 mm and the pKi [3] was 6.06. For the same compound, the inhibition [8] was less than 10%, the MIC (Escherichia coli [4]) was 4 mg/L (≈ 7.54 µM) and the MIC (Escherichia coli [5]) was greater than 64 mg/L.
With `O=C(NO)[C@H](CN(Cc1ccccc1)Cc1ccccc1)OCc1ccc(C#Cc2ccc(CN3CCOCC3)cc2)cc1` the “diameter of the inhibition zone (DIZ)” value (Escherichia coli [1]) was “<=6 mm”, the pKi [3] was less than 5.60 and the inhibition [8] was less than 10%. For the same compound, the MIC (Escherichia coli [5]) was 8 mg/L (≈ 13.6 µM).
In the case of `O=C(NO)[C@H](OCc1ccc(C#Cc2ccc(CN3CCOCC3)cc2)cc1)[C@H](O)COCc1ccccc1`, the inhibition [8] was less than 10%.
For `O=C(NO)[C@@H](CN(Cc1ccccc1)Cc1ccccc1)OCc1ccc(C#Cc2ccc(CN3CCOCC3)cc2)cc1`, the “diameter of the inhibition zone (DIZ)” value (Escherichia coli [1]) was “<=6 mm”, the “diameter of the inhibition zone (DIZ)” value (Escherichia coli [2]) was “<=6 mm” and the pKi [3] was less than 5.60. For the same compound, the MIC (Escherichia coli [5]) was greater than 64 mg/L.
Compound `O=C(NC[C@H](OCc1ccc(C#Cc2ccc(CN3CCOCC3)cc2)cc1)C(=O)NO)c1cc2ccccc2[nH]1` has a pKi [3] of 7.06 and an inhibition [8] of less than 10%.
For `O=C(NC[C@@H](OCc1ccc(C#Cc2ccc(CN3CCOCC3)cc2)cc1)C(=O)NO)c1ccc(Oc2ccccc2)cc1`, the pKi [3] was less than 5.60.
Work on `O=C(NC[C@@H](OCc1ccc(C#Cc2ccc(CN3CCOCC3)cc2)cc1)C(=O)NO)c1cccc(-c2ccccc2)c1` yielded a pKi [3] of less than 5.60.
In the case of `O=C(NC[C@H](OCc1ccc(C#Cc2ccc(CN3CCOCC3)cc2)cc1)C(=O)NO)c1cc(-c2ccccc2)[nH]n1`, the pKi [3] was 7.07 and the inhibition [8] was less than 10%.
For `O=C(NC[C@H](OCc1ccc(C#Cc2ccc(CN3CCOCC3)cc2)cc1)C(=O)NO)c1ccc(-c2ccccc2)cc1`, the pKi [3] was less than 5.60 and the inhibition [8] was less than 10%.
Compound `O=C(NC[C@H](OCc1ccc(C#Cc2ccc(CN3CCOCC3)cc2)cc1)C(=O)NO)c1ccccc1` has an MIC (Escherichia coli [5]) greater than 16 mg/L.
For `Cc1noc(C)c1COC[C@H](O)[C@H](OCc1ccc(C#Cc2ccc(CN3CCOCC3)cc2)cc1)C(=O)NO`, the inhibition [8] was less than 10%.
With `O=C(NC[C@@H](OCc1ccc(C#Cc2ccc(CN3CCOCC3)cc2)cc1)C(=O)NO)c1c[nH]c2ccccc12` the pKi [3] was 5.80.
Work on `Cc1noc(C)c1C(=O)NC[C@@H](OCc1ccc(C#Cc2ccc(CN3CCOCC3)cc2)cc1)C(=O)NO` yielded a pKi [3] of less than 5.60 and an inhibition [8] of less than 10%.
For `O=C(NC[C@@H](OCc1ccc(C#Cc2ccc(CN3CCOCC3)cc2)cc1)C(=O)NO)c1ccc(-c2ccccc2)cc1`, the pKi [3] was less than 5.60.
For `O=C(NO)[C@H](CO)OCc1ccc(C#Cc2ccc(CN3CCOCC3)cc2)cc1`, the “diameter of the inhibition zone (DIZ)” value (Escherichia coli [1]) was 15.7 mm, the “diameter of the inhibition zone (DIZ)” value (Escherichia coli [2]) was 25.8 mm and the pKi [3] was 6.39. It also gave an MIC (Escherichia coli [4]) of 1 mg/L (≈ 2.44 µM) and an MIC (Escherichia coli [5]) of 32 mg/L (≈ 78 µM).
For `O=C(NC[C@H](OCc1ccc(C#Cc2ccc(CN3CCOCC3)cc2)cc1)C(=O)NO)c1cccc(-c2ccccc2)c1`, the pKi [3] was 7.38 and the inhibition [8] was less than 10%.
For `O=C(NO)[C@@H](OCc1ccc(C#Cc2ccc(CN3CCOCC3)cc2)cc1)[C@@H](O)COCc1ccccc1`, the “diameter of the inhibition zone (DIZ)” value (Escherichia coli [1]) was 11.2 mm, the “diameter of the inhibition zone (DIZ)” value (Escherichia coli [2]) was 19.5 mm and the pKi [3] was 6.55. It also gave an inhibition [8] of 61%, a pIC50 (Elastase) of 4.75 and an MIC (Escherichia coli [4]) of 0.13 mg/L (≈ 0.245 µM). The MIC (Escherichia coli [5]) was 4 mg/L (≈ 7.54 µM).
With `O=C(NO)[C@@H](COCc1ccccc1)OCc1ccc(C#Cc2ccc(CN3CCOCC3)cc2)cc1` the “diameter of the inhibition zone (DIZ)” value (Escherichia coli [1]) was “<=6 mm”.
`CCc1ccc(-c2ccc(C(=O)N[C@H](C(=O)NO)[C@@H](C)NCc3ccccn3)cc2)cc1` showed a pIC50 [9] of 7.02.
With `O=C(NC[C@H](OCc1ccc(C#Cc2ccc(CN3CCOCC3)cc2)cc1)C(=O)NO)c1c[nH]c2ccccc12` the Stability [6] was “Stable”, the fraction unbound [10] was less than 0.03 and the pKi [3] was 7.97. It also gave an inhibition (Homo sapiens) of less than 10%.
Work on `Cc1noc(C)c1C(=O)NC[C@H](OCc1ccc(C#Cc2ccc(CN3CCOCC3)cc2)cc1)C(=O)NO` yielded a pKi [3] of 6.90.
Compound `O=C(NC[C@@H](OCc1ccc(C#Cc2ccc(CN3CCOCC3)cc2)cc1)C(=O)NO)c1ccccc1` has an MIC (Escherichia coli [5]) greater than 16 mg/L.
Work on `O=C(NO)[C@@H](OCc1ccc(C#Cc2ccc(CN3CCOCC3)cc2)cc1)[C@H](O)COCc1ccccc1` yielded an inhibition [8] of 64.9% and a pIC50 (Elastase) of 4.83.
